Measured values: ChEMBL document CHEMBL2311303, “Synthesis and anticancer activity of a novel series of 9-O-substituted berberine derivatives: a lipophilic substitute role” (Bioorg Med Chem Lett, 2013)
Activity calls are given as the source filed them. No cut-off for these calls is given here.

Experiments:
[1] = test system: HepG2; experiment: Induction of apoptosis in human HepG2 cells assessed as early apoptotic cells at 0.25 uM after 24 hrs using annexin-V/FITC/propidium iodide staining by flow cytometry analysis (reference value: 2.05%); type: functional
Method in brief: (§1)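 HepG2 cells exposed for 24 h to 0.25, 0.5 or 1.0 µM, with vehicle alone as control. Cells then double-stained with annexin V-FITC/PI and analysed by flow cytometry. Quadrant read-out: annexin V-positive/PI-negative cells counted as early apoptotic.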

[2] = test system: HepG2; experiment: Induction of apoptosis in human HepG2 cells assessed as viable cells at 0.25 uM after 24 hrs using annexin-V/FITC/propidium iodide staining by flow cytometry analysis (reference value: 94.29%); type: functional; conditions: HepG2, 24 h, read-out: Activity; method in brief: as §1
[3] = test system: HepG2; experiment: Induction of apoptosis in human HepG2 cells assessed as necrotic cells at 0.25 uM after 24 hrs using annexin-V/FITC/propidium iodide staining by flow cytometry analysis (reference value: 0.51%); type: functional; method in brief: as §1
[4] = test system: HepG2; experiment: Induction of apoptosis in human HepG2 cells assessed as morphological changes at 0.5 to 1 uM after 24 hrs using Hoechst 33258 staining by fluorescence microscopic analysis; type: functional, cell-based
Method in brief: (§2)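 HepG2 cells left untreated or exposed for 24 h, at 20 µM or at 0.5 or 1.0 µM depending on compound. Cells then stained with Hoechst 33258 and nuclear morphology examined by fluorescence microscopy at ×400.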

[5] = test system: HepG2; experiment: Ratio of berberine IC50 to compound IC50 for human HepG2 cells; type: functional
[6] = Cytotoxicity against mouse BNL-CL2 cells at 10 uM after 48 hrs by MTT assay; type: functional
[7] = test system: HepG2; experiment: Cytotoxicity against human HepG2 cells after 24 to 72 hrs by MTT assay; type: functional, cell-based
Method in brief: (§3)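 HepG2 cells exposed to a range of concentrations for 24, 48 and 72 h. Viability then read by MTT. Data are means ± SD of at least three replicates from three independent experiments.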

[8] = test system: HT-29; experiment: Cytotoxicity against human HT-29 cells after 48 hrs by MTT assay; type: functional, cell-based; conditions: HT-29, 48 h
[9] = test system: HepG2; experiment: Cytotoxicity against human HepG2 cells by MTT assay; type: functional, cell-based; conditions: TDE = time-dependent effect; method in brief: as §3
[10] = test system: HT-29; experiment: Cytotoxicity against human HT-29 cells after 24 hrs by MTT assay; type: functional, cell-based; conditions: HT-29, 24 h
[11] = test system: HepG2; experiment: Cytotoxicity against human HepG2 cells after 24 hrs by MTT assay; type: functional, cell-based; conditions: HepG2, 24 h
[12] = test system: HepG2; experiment: Cytotoxicity against human HepG2 cells after 48 hrs by MTT assay; type: functional, cell-based; conditions: HepG2, 48 h
[13] = test system: HepG2; experiment: Induction of apoptosis in human HepG2 cells assessed as late apoptotic cells at 1 uM after 24 hrs using annexin-V/FITC/propidium iodide staining by flow cytometry analysis (reference value: 3.16%); type: functional; method in brief: as §1
[14] = test system: HepG2; experiment: Induction of apoptosis in human HepG2 cells assessed as early apoptotic cells at 1 uM after 24 hrs using annexin-V/FITC/propidium iodide staining by flow cytometry analysis (reference value: 2.05%); type: functional; method in brief: as §1
[15] = test system: HepG2; experiment: Induction of apoptosis in human HepG2 cells assessed as viable cells at 1 uM after 24 hrs using annexin-V/FITC/propidium iodide staining by flow cytometry analysis (reference value: 94.29%); type: functional; conditions: HepG2, 24 h, read-out: Activity; method in brief: as §1
[16] = test system: HepG2; experiment: Induction of apoptosis in human HepG2 cells assessed as necrotic cells at 1 uM after 24 hrs using annexin-V/FITC/propidium iodide staining by flow cytometry analysis (reference value: 0.51%); type: functional; method in brief: as §1
[17] = test system: HepG2; experiment: Induction of apoptosis in human HepG2 cells assessed as late apoptotic cells at 0.5 uM after 24 hrs using annexin-V/FITC/propidium iodide staining by flow cytometry analysis (reference value: 3.16%); type: functional; method in brief: as §1
[18] = test system: HepG2; experiment: Induction of apoptosis in human HepG2 cells assessed as early apoptotic cells at 0.5 uM after 24 hrs using annexin-V/FITC/propidium iodide staining by flow cytometry analysis (reference value: 2.05%); type: functional; method in brief: as §1
[19] = test system: HepG2; experiment: Induction of apoptosis in human HepG2 cells assessed as viable cells at 0.5 uM after 24 hrs using annexin-V/FITC/propidium iodide staining by flow cytometry analysis (reference value: 94.29%); type: functional; conditions: HepG2, 24 h, read-out: Activity; method in brief: as §1
[20] = test system: HepG2; experiment: Induction of apoptosis in human HepG2 cells assessed as necrotic cells at 0.5 uM after 24 hrs using annexin-V/FITC/propidium iodide staining by flow cytometry analysis (reference value: 0.51%); type: functional; method in brief: as §1
[21] = test system: HepG2; experiment: Induction of apoptosis in human HepG2 cells assessed as late apoptotic cells at 0.25 uM after 24 hrs using annexin-V/FITC/propidium iodide staining by flow cytometry analysis (reference value: 3.16%); type: functional; method in brief: as §1
[22] = test system: HepG2; experiment: Induction of apoptosis in human HepG2 cells assessed as morphological changes at 20 uM after 24 hrs using Hoechst 33258 staining by fluorescence microscopic analysis; type: functional, cell-based; method in brief: as §2

Compound	IC50 [8] [nM]	IC50 [10] [nM]	IC50 [11] [nM]	IC50 [12] [nM]	also measured
COc1ccc2cc3[n+](cc2c1OC/C=C(\C)CC/C=C(\C)CCC=C(C)C)CCc1cc2c(cc1-3)OCO2.[Br-]	270	1820	210	80	Activity [1]: 1.66%; viability at 0.25 µM [2]: 91.4%; Activity [3]: 3.73%; Activity [4]: Active; Ratio IC50 [5]: 104; Activity [6]: <20%; Activity [7]: Dose-dependent effect; Activity [9]: tde; Activity [13]: 11.28%; Activity [14]: 2.39%; viability at 1 µM [15]: 69.2%; Activity [16]: 17.08%; Activity [17]: 17.4%; Activity [18]: 8.71%; viability at 0.5 µM [19]: 71.4%; Activity [20]: 2.48%; Activity [21]: 3.2%
COc1ccc2cc3[n+](cc2c1O)CCc1cc2c(cc1-3)OCO2 [BERBERRUBINE CHLORIDE]	> 50000	> 50000	> 50000	> 50000	–
COc1ccc2cc3[n+](cc2c1OC)CCc1cc2c(cc1-3)OCO2.[Cl-] [BERBERINE CHLORIDE]	8450	> 20000	11200	8320	Activity [1]: 2.99%; viability at 0.25 µM [2]: 89.8%; Activity [3]: 0.84%; Activity [22]: Active; Activity [13]: 5.51%; Activity [14]: 3.77%; viability at 1 µM [15]: 88.8%; Activity [16]: 1.88%; Activity [17]: 4.49%; Activity [18]: 4.39%; viability at 0.5 µM [19]: 90%; Activity [20]: 1.17%; Activity [21]: 6.4%
CCCCOc1c(OC)ccc2cc3[n+](cc12)CCc1cc2c(cc1-3)OCO2	870	4410	1810	970	–
CCCCCCCCCCCCOc1c(OC)ccc2cc3[n+](cc12)CCc1cc2c(cc1-3)OCO2.[Br-]	280	930	260	100	Activity [6]: <20%
COc1ccc2cc3[n+](cc2c1OCC=C(C)C)CCc1cc2c(cc1-3)OCO2	1750	10800	4670	3170	–
COc1ccc2cc3[n+](cc2c1OC/C=C(\C)CCC=C(C)C)CCc1cc2c(cc1-3)OCO2	140	1210	210	170	–
CCCCCCCCOc1c(OC)ccc2cc3[n+](cc12)CCc1cc2c(cc1-3)OCO2	80	480	190	100	–
